In ChEMBL document CHEMBL3804821, “Design and synthesis of some novel 4-Chloro-N-(4-(1-(2-(2-cyanoacetyl)hydrazono)ethyl)phenyl) benzenesulfonamide derivatives as anticancer and radiosensitizing agents” (Eur J Med Chem, 2016):
pIC50: −log10 of the molar value.

Tests used:
HepG2 [1] = assay: Cytotoxicity against human HepG2 cells assessed as cell viability after 48 hrs by SRB assay; assay type: functional, cell-based; details: HepG2, 48 h
How it was run: (§1)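 Cells seeded at 10^4/well and allowed to attach for 24 h. Compounds dissolved in DMSO, diluted with saline, and added at 12.5, 25, 50 and 100 µM in triplicate wells. Exposure 48 h, 37 °C, 5% CO2. Cells then TCA-fixed and stained 30 min with 0.4% SRB in 1% acetic acid, washed four times with 1% acetic acid, and dye recovered in Tris-EDTA. Absorbance read and surviving fraction plotted against concentration to obtain IC50.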

HepG2 [2] = assay: Cytotoxicity against human HepG2 cells assessed as surviving fraction at 100 uM after 48 hrs by SRB assay relative to control; assay type: functional; how it was run: as §1
HepG2 [3] = assay: Cytotoxicity against human HepG2 cells assessed as surviving fraction at 12.5 uM after 48 hrs by SRB assay relative to control; assay type: functional; how it was run: as §1
HepG2 [4] = assay: Cytotoxicity against human HepG2 cells assessed as surviving fraction at 25 uM after 48 hrs by SRB assay relative to control; assay type: functional; how it was run: as §1
HepG2 [5] = assay: Cytotoxicity against human HepG2 cells assessed as surviving fraction at 50 uM after 48 hrs by SRB assay relative to control; assay type: functional; how it was run: as §1
HepG2 [6] = assay: Cytotoxicity against human HepG2 cells assessed as surviving fraction at 25 uM treated for 2 hrs followed by gamma irradiation of 8 Gy with dosage rate of 0.758 rad/sec for 17.73 mins measured after 48 hrs by SRB assay relative to control; assay type: functional
How it was run: (§2)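 Cells seeded at 10^4/well for 24 h, then given compound at 12.5, 25, 50 or 100 µM. After 2 h, a single 8 Gy γ-ray dose was delivered (0.758 rad/sec, 17.73 min). Cells fixed 48 h after irradiation and stained with 0.4% SRB in 1% acetic acid, read at 570 nm. Surviving fraction reported as mean ± standard error and analysed by 1-way ANOVA; IC50 taken from the survival curve.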

HepG2 [7] = assay: Cytotoxicity against human HepG2 cells assessed as surviving fraction at 100 uM treated for 2 hrs followed by gamma irradiation of 8 Gy with dosage rate of 0.758 rad/sec for 17.73 mins measured after 48 hrs by SRB assay relative to control; assay type: functional; how it was run: as §2
HepG2 [8] = assay: Cytotoxicity against human HepG2 cells assessed as surviving fraction at 50 uM treated for 2 hrs followed by gamma irradiation of 8 Gy with dosage rate of 0.758 rad/sec for 17.73 mins measured after 48 hrs by SRB assay relative to control; assay type: functional; how it was run: as §2
HepG2 [9] = assay: Cytotoxicity against human HepG2 cells assessed as surviving fraction at 12.5 uM treated for 2 hrs followed by gamma irradiation of 8 Gy with dosage rate of 0.758 rad/sec for 17.73 mins measured after 48 hrs by SRB assay relative to control; assay type: functional; how it was run: as §2
HepG2 [10] = assay: Cytotoxicity against human HepG2 cells assessed as cell viability treated for 2 hrs followed by gamma irradiation of 8 Gy with dosage rate of 0.758 rad/sec for 17.73 mins measured after 48 hrs by SRB assay; assay type: functional, cell-based; details: HepG2, light or radiation study; how it was run: as §2
HepG2 [11] = assay: Potency index, ratio of doxorubicin IC50 to compound IC50 for human HepG2 cells; assay type: functional

SMILES: CCOC(=O)c1c(-c2ccccc2)c(C#N)c(=O)n(/N=C(\C)c2ccc(NS(=O)(=O)c3ccc(Cl)cc3)cc2)c1N
- pIC50 (HepG2 [1]): 4.77
- Ratio (HepG2 [2]): 0.179
- Ratio (HepG2 [3]): 0.617
- Ratio (HepG2 [4]): 0.287
- Ratio (HepG2 [5]): 0.212

SMILES: C/C(=N\NC(=O)/C(C#N)=C/N(C)C)c1ccc(NS(=O)(=O)c2ccc(Cl)cc2)cc1
- pIC50 (HepG2 [1]): 4.71
- Ratio (HepG2 [2]): 0.281
- Ratio (HepG2 [3]): 0.642
- Ratio (HepG2 [4]): 0.386
- Ratio (HepG2 [5]): 0.311

SMILES: CCOC(=O)c1c(-c2ccccc2Cl)c(C#N)c(=O)n(/N=C(\C)c2ccc(NS(=O)(=O)c3ccc(Cl)cc3)cc2)c1N
- pIC50 (HepG2 [1]): 4.94
- Ratio (HepG2 [2]): 0.192
- Ratio (HepG2 [3]): 0.488
- Ratio (HepG2 [4]): 0.545
- Ratio (HepG2 [5]): 0.342

SMILES: CCOC(=O)c1c(-c2cccc([N+](=O)[O-])c2)c(C#N)c(=O)n(/N=C(\C)c2ccc(NS(=O)(=O)c3ccc(Cl)cc3)cc2)c1N
- pIC50 (HepG2 [1]): 4.53
- Ratio (HepG2 [2]): 0.298
- Ratio (HepG2 [3]): 0.661
- Ratio (HepG2 [4]): 0.524
- Ratio (HepG2 [5]): 0.381

SMILES: C/C(=N\NC(=O)C(C#N)C(=S)S)c1ccc(NS(=O)(=O)c2ccc(Cl)cc2)cc1 (stereo not given)
- pIC50 (HepG2 [1]): 4.76
- Ratio (HepG2 [2]): 0.248
- Ratio (HepG2 [3]): 0.542
- Ratio (HepG2 [4]): 0.448
- Ratio (HepG2 [5]): 0.387

SMILES: CCOC(=O)c1c(-c2ccc(N(C)C)cc2)c(C#N)c(=O)n(/N=C(\C)c2ccc(NS(=O)(=O)c3ccc(Cl)cc3)cc2)c1N
- pIC50 (HepG2 [1]): 4.68
- Ratio (HepG2 [2]): 0.196
- Ratio (HepG2 [3]): 0.653
- Ratio (HepG2 [4]): 0.432
- Ratio (HepG2 [5]): 0.396

SMILES: CSC(SC)=C(C#N)C(=O)N/N=C(\C)c1ccc(NS(=O)(=O)c2ccc(Cl)cc2)cc1
- pIC50 (HepG2 [1]): 4.71
- Ratio (HepG2 [2]): 0.266
- Ratio (HepG2 [3]): 0.579
- Ratio (HepG2 [4]): 0.44
- Ratio (HepG2 [5]): 0.329

SMILES: CCOC(=O)c1c(-c2ccc(C)cc2)c(C#N)c(=O)n(/N=C(\C)c2ccc(NS(=O)(=O)c3ccc(Cl)cc3)cc2)c1N
- Ratio (HepG2 [6]): 0.15
- pIC50 (HepG2 [1]): 5.08
- Ratio (HepG2 [2]): 0.107
- Ratio (HepG2 [7]): 0.11
- Ratio (HepG2 [8]): 0.12
- Ratio (HepG2 [9]): 0.18
- pIC50 (HepG2 [10]): 5.14
- Ratio (HepG2 [3]): 0.264
- Ratio (HepG2 [4]): 0.25
- Ratio (HepG2 [5]): 0.214

SMILES: CCOC(=O)c1c(/C=C/c2ccccc2)c(C#N)c(=O)n(/N=C(\C)c2ccc(NS(=O)(=O)c3ccc(Cl)cc3)cc2)c1N
- pIC50 (HepG2 [1]): 4.97
- Ratio (HepG2 [2]): 0.114
- Ratio (HepG2 [3]): 0.414
- Ratio (HepG2 [4]): 0.336
- Ratio (HepG2 [5]): 0.275

SMILES: COc1cccc2c1C(=O)c1c(O)c3c(c(O)c1C2=O)C[C@@](O)(C(=O)CO)C[C@@H]3O[C@H]1C[C@H](N)[C@H](O)[C@H](C)O1 [DOXORUBICIN]
- Ratio (HepG2 [2]): 0.13
- Ratio (HepG2 [3]): 0.551
- Ratio (HepG2 [4]): 0.48
- Ratio (HepG2 [5]): 0.139

SMILES: CCOC(=O)c1c(-c2ccc(Cl)cc2)c(C#N)c(=O)n(/N=C(\C)c2ccc(NS(=O)(=O)c3ccc(Cl)cc3)cc2)c1N
- pIC50 (HepG2 [1]): 4.69
- Ratio (HepG2 [2]): 0.314
- Ratio (HepG2 [3]): 0.555
- Ratio (HepG2 [4]): 0.463
- Ratio (HepG2 [5]): 0.394

SMILES: CCOC(=O)c1c(-c2ccc3c(c2)OCO3)c(C#N)c(=O)n(/N=C(\C)c2ccc(NS(=O)(=O)c3ccc(Cl)cc3)cc2)c1N
- pIC50 (HepG2 [1]): 4.43
- Ratio (HepG2 [2]): 0.134
- Ratio (HepG2 [3]): 0.691
- Ratio (HepG2 [4]): 0.606
- Ratio (HepG2 [5]): 0.373

SMILES: CCO/C=C(\C#N)C(=O)N/N=C(\C)c1ccc(NS(=O)(=O)c2ccc(Cl)cc2)cc1
- pIC50 (HepG2 [1]): 4.77
- Ratio (HepG2 [2]): 0.222
- Ratio (HepG2 [3]): 0.556
- Ratio (HepG2 [4]): 0.406
- Ratio (HepG2 [5]): 0.228

SMILES: CCOC(=O)c1c(-c2ccc(OC)cc2)c(C#N)c(=O)n(/N=C(\C)c2ccc(NS(=O)(=O)c3ccc(Cl)cc3)cc2)c1N
- pIC50 (HepG2 [1]): 4.21
- Ratio (HepG2 [2]): 0.147
- Ratio (HepG2 [3]): 0.651
- Ratio (HepG2 [4]): 0.637
- Ratio (HepG2 [5]): 0.613

SMILES: CCOC(=O)c1c(-c2ccco2)c(C#N)c(=O)n(/N=C(\C)c2ccc(NS(=O)(=O)c3ccc(Cl)cc3)cc2)c1N
- Ratio (HepG2 [6]): 0.22
- pIC50 (HepG2 [1]): 4.99
- Ratio (HepG2 [2]): 0.342
- Ratio (HepG2 [7]): 0.1
- Ratio (HepG2 [8]): 0.1
- Ratio (HepG2 [9]): 0.32
- pIC50 (HepG2 [10]): 5.06
- Ratio (HepG2 [3]): 0.413
- Ratio (HepG2 [4]): 0.367
- Ratio (HepG2 [5]): 0.37

SMILES: C/C(=N\NC(=O)CC#N)c1ccc(NS(=O)(=O)c2ccc(Cl)cc2)cc1
- Ratio (HepG2 [6]): 0.25
- pIC50 (HepG2 [1]): 5.10
- Ratio (HepG2 [2]): 0.064
- Ratio (HepG2 [7]): 0.11
- Ratio IC50 (HepG2 [11]): 4
- Ratio (HepG2 [8]): 0.12
- Ratio (HepG2 [9]): 0.26
- pIC50 (HepG2 [10]): 5.19
- Ratio (HepG2 [3]): 0.18
- Ratio (HepG2 [4]): 0.159
- Ratio (HepG2 [5]): 0.078

SMILES: CCOC(=O)c1c(-c2ccccc2OC)c(C#N)c(=O)n(/N=C(\C)c2ccc(NS(=O)(=O)c3ccc(Cl)cc3)cc2)c1N
- pIC50 (HepG2 [1]): 4.94
- Ratio (HepG2 [2]): 0.087
- Ratio (HepG2 [3]): 0.489
- Ratio (HepG2 [4]): 0.129
- Ratio (HepG2 [5]): 0.105

SMILES: CCOC(=O)c1c(-c2ccc([N+](=O)[O-])cc2)c(C#N)c(=O)n(/N=C(\C)c2ccc(NS(=O)(=O)c3ccc(Cl)cc3)cc2)c1N
- pIC50 (HepG2 [1]): 4.39
- Ratio (HepG2 [2]): 0.212
- Ratio (HepG2 [3]): 0.713
- Ratio (HepG2 [4]): 0.586
- Ratio (HepG2 [5]): 0.483
